In ChEMBL document CHEMBL1806473, “Structure-based optimization of click-based histone deacetylase inhibitors” (Eur J Med Chem, 2011):

Assays:
LOX IMVI [1] = experiment: Antiproliferative activity against human LOXIMVI cells by SRB assay; assay type: functional
Outline: (§1)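 Tested in the NCI in vitro human tumor cell line screen, run by the National Cancer Institute. Each compound was given at five concentrations (100, 10, 1.0, 0.1 and 0.01 μM). GI50 is the drug concentration that reduces growth of treated cells to half that of control cells during drug incubation, judged from the SRB signal.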

MCF7 = experiment: Cytotoxicity against human MCF7 cells; assay type: cell-based
T47D [2] = experiment: Antiproliferative activity against human T47D cells by SRB assay; assay type: functional
Outline: (§2)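 Cell growth was tested in the NIH in vitro disease-oriented human tumor cell line screen, which NCI ran for these compounds. Compounds were tested at five concentrations (100, 10, 1.0, 0.1 and 0.01 μM), and growth was read by SRB signal. GI50 is the drug concentration that reduces growth of treated cells to half that of control cells during drug incubation.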

DU-145 = experiment: Cytotoxicity against human DU145 cells; assay type: cell-based
Outline: (§3)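 Tested in the NCI in vitro disease-oriented human tumour cell line screen, with screening performed by NCI. Growth was read by SRB signal over the drug incubation period at five concentrations: 100, 10, 1.0, 0.1 and 0.01 μM. GI50 is the concentration that reduces growth of treated cells to half that of control cells.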

Malme-3M [3] = experiment: Antiproliferative activity against human MALME-3M cells by SRB assay; assay type: functional; outline: as §1
LOX IMVI [4] = experiment: Cytotoxicity against human LOXIMVI cells; assay type: cell-based
NCI-H226 [5] = experiment: Cytotoxicity against human NCI-H226 cells; assay type: cell-based
Histone deacetylase = experiment: Inhibition of HDAC in human HeLa cells using Ac-Arg-Gly-Lys(Ac)-AMC as fluorescent substrate after 20 mins by fluorescence assay; assay type: cell-based
Malme-3M [6] = experiment: Cytotoxicity against human MALME-3M cells; assay type: cell-based; outline: as §3
SF-295 [7] = experiment: Cytotoxicity against human SF295 cells; assay type: cell-based; outline: as §3
CCRF-CEM = experiment: Cytotoxicity against human CCRF-CEM cells; assay type: cell-based
SK-MEL-5 [8] = experiment: Antiproliferative activity against human SK-MEL-5 cells by SRB assay; assay type: functional; outline: as §1
COLO 205 = experiment: Cytotoxicity against human COLO205 cells; assay type: cell-based; outline: as §3
HL-60(TB) = experiment: Antiproliferative activity against human HL-60(TB) cells by SRB assay; assay type: functional; outline: as §3
NCI-H460 [9] = experiment: Antiproliferative activity against human NCI-H460 cells by SRB assay; assay type: functional; outline: as §1
NCI-H460 [10] = experiment: Cytotoxicity against human NCI-H460 cells; assay type: cell-based
MDA-MB-435 = experiment: Cytotoxicity against human MDA-MB-435 cells; assay type: cell-based
HCT-116 = experiment: Cytotoxicity against human HCT116 cells; assay type: cell-based; outline: as §3
ACHN = experiment: Cytotoxicity against human ACHN cells; assay type: cell-based
SK-MEL-2 [11] = experiment: Cytotoxicity against human SK-MEL-2 cells; assay type: cell-based; outline: as §3
T47D [12] = experiment: Cytotoxicity against human T47D cells; assay type: cell-based
Outline: (§4)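 Screened by NCI in its in vitro disease-oriented human tumour cell line panel. Compounds tested at five concentrations (100, 10, 1.0, 0.1 and 0.01 μM). Growth read by sulforhodamine B (SRB) signal. GI50 is the concentration reducing growth of treated cells to half that of control cells during the drug incubation.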

OVCAR-3 = experiment: Cytotoxicity against human OVCAR3 cells; assay type: cell-based; outline: as §3
NCI-H23 = experiment: Antiproliferative activity against human NCI-H23 cells by SRB assay; assay type: functional; outline: as §1
PC-3 = experiment: Cytotoxicity against human PC3 cells; assay type: cell-based
UO-31 [13] = experiment: Antiproliferative activity against human UO31 cells by SRB assay; assay type: functional; outline: as §2
SNB-19 = experiment: Cytotoxicity against human SNB19 cells; assay type: cell-based; outline: as §4
OVCAR-8 = experiment: Antiproliferative activity against human OVCAR8 cells by SRB assay; assay type: functional; outline: as §1
RXF 393 = experiment: Antiproliferative activity against human RXF393 cells by SRB assay; assay type: functional; outline: as §1
A549 = experiment: Antiproliferative activity against human A549 cells by SRB assay; assay type: functional; outline: as §1
SNB-75 [14] = experiment: Cytotoxicity against human SNB75 cells; assay type: cell-based; outline: as §4
[15] = Antiproliferative activity against human Hs 578T cells by SRB assay; assay type: functional; outline: as §1
SK-OV-3 [16] = experiment: Antiproliferative activity against human SKOV3 cells by SRB assay; assay type: functional; outline: as §1
SK-MEL-28 [17] = experiment: Cytotoxicity against human SK-MEL-28 cells; assay type: cell-based
UO-31 [18] = experiment: Cytotoxicity against human UO31 cells; assay type: cell-based; outline: as §4
OVCAR-5 [19] = experiment: Antiproliferative activity against human OVCAR5 cells by SRB assay; assay type: functional; outline: as §1
EKVX = experiment: Cytotoxicity against human EKVX cells; assay type: cell-based; outline: as §3
CAKI-1 = experiment: Cytotoxicity against human Caki1 cells; assay type: cell-based
KM12 = experiment: Antiproliferative activity against human KM12 cells by SRB assay; assay type: functional; outline: as §1
HOP-92 [20] = experiment: Cytotoxicity against human HOP92 cells; assay type: cell-based
NCI-H322M = experiment: Antiproliferative activity against human NCI-H322M cells by SRB assay; assay type: functional; outline: as §1
HOP-62 = experiment: Antiproliferative activity against human HOP62 cells by SRB assay; assay type: functional; outline: as §1
HT-29 = experiment: Antiproliferative activity against human HT-29 cells by SRB assay; assay type: functional; outline: as §1
OVCAR-5 [21] = experiment: Cytotoxicity against human OVCAR5 cells; assay type: cell-based; outline: as §3
SF-295 [22] = experiment: Antiproliferative activity against human SF295 cells by SRB assay; assay type: functional; outline: as §1
SK-MEL-5 [23] = experiment: Cytotoxicity against human SK-MEL-5 cells; assay type: cell-based
NCI-H522 = experiment: Antiproliferative activity against human NCI-H522 cells by SRB assay; assay type: functional; outline: as §1
OVCAR-4 = experiment: Cytotoxicity against human OVCAR4 cells; assay type: cell-based
BT-549 [24] = experiment: Cytotoxicity against human BT549 cells; assay type: cell-based
BT-549 [25] = experiment: Antiproliferative activity against human BT549 cells by SRB assay; assay type: functional; outline: as §1
SF-539 = experiment: Cytotoxicity against human SF539 cells; assay type: cell-based; outline: as §3
SK-OV-3 [26] = experiment: Cytotoxicity against human SKOV3 cells; assay type: cell-based
A498 = experiment: Cytotoxicity against human A498 cells; assay type: cell-based
SR = experiment: Antiproliferative activity against human SR cells by SRB assay; assay type: functional; outline: as §2
SF-268 = experiment: Cytotoxicity against human SF268 cells; assay type: cell-based; outline: as §3
NCI-H226 [27] = experiment: Antiproliferative activity against human NCI-H226 cells by SRB assay; assay type: functional; outline: as §1
SW-620 = experiment: Cytotoxicity against human SW620 cells; assay type: cell-based; outline: as §4
UACC-257 [28] = experiment: Antiproliferative activity against human UACC257 cells by SRB assay; assay type: functional; outline: as §2
TK-10 = experiment: Antiproliferative activity against human TK10 cells by SRB assay; assay type: functional; outline: as §2
SNB-75 [29] = experiment: Antiproliferative activity against human SNB75 cells by SRB assay; assay type: functional; outline: as §2
UACC-257 [30] = experiment: Cytotoxicity against human UACC257 cells; assay type: cell-based; outline: as §4
HCT-15 = experiment: Cytotoxicity against human HCT15 cells; assay type: cell-based; outline: as §3
SK-MEL-2 [31] = experiment: Antiproliferative activity against human SK-MEL-2 cells by SRB assay; assay type: functional; outline: as §1
HOP-92 [32] = experiment: Antiproliferative activity against human HOP92 cells by SRB assay; assay type: functional; outline: as §1
SK-MEL-28 [33] = experiment: Antiproliferative activity against human SK-MEL-28 cells by SRB assay; assay type: functional; outline: as §1

Question: With `O=C(/C=C/c1cn(C(/C=C/c2ccccc2)Cc2ccccc2)nn1)NO` (centres undefined) as the molecule, how does the GI50 (LOX IMVI [1]) read?
Answer: 0.521 µM

Question: What about the LC50 (MCF7) of the same molecule?
Answer: 93.2 µM

Question: What about the GI50 (T47D [2]) of the same molecule?
Answer: 0.411 µM

Question: What about the LC50 (DU-145) of the same molecule?
Answer: 46.3 µM

Question: And the GI50 (Malme-3M [3])?
Answer: 0.305 µM

Question: What about the LC50 (LOX IMVI [4]) of the same molecule?
Answer: 4.62 µM

Question: And the LC50 (NCI-H226 [5])?
Answer: 46.8 µM

Question: And the IC50 (Histone deacetylase)?
Answer: 0.077 µM

Question: What about the LC50 (Malme-3M [6]) of the same molecule?
Answer: 28.6 µM

Question: And the LC50 (SF-295 [7])?
Answer: 6.56 µM

Question: What about the LC50 (CCRF-CEM) of the same molecule?
Answer: > 100 µM

Question: And the GI50 (SK-MEL-5 [8])?
Answer: 0.879 µM

Question: And the LC50 (COLO 205)?
Answer: 8 µM

Question: And the GI50 (HL-60(TB))?
Answer: 0.67 µM

Question: And the GI50 (NCI-H460 [9])?
Answer: 1.04 µM

Question: And the LC50 (NCI-H460 [10])?
Answer: 27.2 µM

Question: What about the LC50 (MDA-MB-435) of the same molecule?
Answer: 15.7 µM

Question: What about the LC50 (HCT-116) of the same molecule?
Answer: 5.97 µM

Question: What about the LC50 (ACHN) of the same molecule?
Answer: 13.7 µM

Question: What about the LC50 (SK-MEL-2 [11]) of the same molecule?
Answer: 49.2 µM

Question: And the LC50 (T47D [12])?
Answer: 61.7 µM

Question: What about the LC50 (OVCAR-3) of the same molecule?
Answer: 8.7 µM

Question: What about the GI50 (NCI-H23) of the same molecule?
Answer: 1.51 µM

Question: What about the LC50 (PC-3) of the same molecule?
Answer: > 100 µM

Question: And the GI50 (UO-31 [13])?
Answer: 0.65 µM

Question: What about the LC50 (SNB-19) of the same molecule?
Answer: 18.8 µM

Question: And the GI50 (OVCAR-8)?
Answer: 0.63 µM

Question: And the GI50 (RXF 393)?
Answer: 1.21 µM

Question: What about the GI50 (A549) of the same molecule?
Answer: 1.41 µM

Question: And the LC50 (SNB-75 [14])?
Answer: 9.83 µM

Question: And the GI50 [15]?
Answer: 0.934 µM

Question: And the GI50 (SK-OV-3 [16])?
Answer: 1.98 µM

Question: What about the LC50 (SK-MEL-28 [17]) of the same molecule?
Answer: 9.4 µM

Question: And the LC50 (UO-31 [18])?
Answer: 6.57 µM

Question: What about the GI50 (OVCAR-5 [19]) of the same molecule?
Answer: 0.426 µM

Question: And the LC50 (EKVX)?
Answer: 87.4 µM

Question: And the LC50 (CAKI-1)?
Answer: 6.25 µM

Question: What about the GI50 (KM12) of the same molecule?
Answer: 1.93 µM

Question: What about the LC50 (HOP-92 [20]) of the same molecule?
Answer: 11.6 µM

Question: What about the GI50 (NCI-H322M) of the same molecule?
Answer: 1.37 µM

Question: And the GI50 (HOP-62)?
Answer: 1.44 µM

Question: And the GI50 (HT-29)?
Answer: 0.547 µM

Question: What about the LC50 (OVCAR-5 [21]) of the same molecule?
Answer: 22.3 µM

Question: What about the GI50 (SF-295 [22]) of the same molecule?
Answer: 0.291 µM

Question: And the LC50 (SK-MEL-5 [23])?
Answer: 5.3 µM

Question: And the GI50 (NCI-H522)?
Answer: 0.386 µM

Question: What about the LC50 (OVCAR-4) of the same molecule?
Answer: 61.6 µM

Question: What about the LC50 (BT-549 [24]) of the same molecule?
Answer: > 100 µM

Question: And the GI50 (BT-549 [25])?
Answer: 1.62 µM

Question: And the LC50 (SF-539)?
Answer: 6.91 µM

Question: And the LC50 (SK-OV-3 [26])?
Answer: 13.3 µM

Question: And the LC50 (A498)?
Answer: 5.46 µM

Question: And the GI50 (SR)?
Answer: 0.624 µM

Question: And the LC50 (SF-268)?
Answer: 9.17 µM

Question: And the GI50 (NCI-H226 [27])?
Answer: 2.44 µM

Question: And the LC50 (SW-620)?
Answer: 13.6 µM

Question: And the GI50 (UACC-257 [28])?
Answer: 1.68 µM

Question: And the GI50 (TK-10)?
Answer: 0.827 µM

Question: What about the GI50 (SNB-75 [29]) of the same molecule?
Answer: 0.258 µM

Question: What about the LC50 (UACC-257 [30]) of the same molecule?
Answer: 93.7 µM

Question: What about the LC50 (HCT-15) of the same molecule?
Answer: 74.5 µM

Question: And the GI50 (SK-MEL-2 [31])?
Answer: 1.89 µM

Question: And the GI50 (HOP-92 [32])?
Answer: 1.08 µM

Question: What about the GI50 (SK-MEL-28 [33]) of the same molecule?
Answer: 1.3 µM
